Source: PubChem BioAssay (several laboratories)
Diaph act CS: activates diaphorase or chemically reduces, flagging diaphorase assay artifacts; Diaphorase/resazurin coupled assay, resorufin fluorescence, 16 min; stronger effect = higher value; 1 = vehicle wells, 0 = NADH-free wells; actives 0.005% (n = 190,000); activation factor at 20 µM; AID 1229;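 active = diaphorase activity raised at least twofold by the compound at 20 µM; inactive = activation factor below 2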
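Material: purified diaphorase enzyme from Clostridium kluyveri; Also added: 0.114 mM NADH and 0.1 mM resazurin, final amounts; Doses: single compound dose of 20 µM, 1% DMSO final; Times: 16 min enzyme reaction, ambient temperature; Detection: resorufin fluorescence, excitation 544 nm, emission 590 nm; Measure: increased resorufin signal from activators or reducing compounds.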
G6PDH counter: counter-screen for G6PDH assay hits: L. mesenteroides G6PDH inhibition; Purified L. mesenteroides G6PDH, diaphorase/resazurin coupled fluorescence, 45 min; inhibition, % at 5 µM; actives 0.12% (n = 200,000); AID 1020
Lmaj promast: Leishmania major promastigote growth inhibition; AID 1063; inhibition, % at 10 µM; actives 9% (n = 200,000); Leishmania major promastigotes, resazurin fluorescence viability;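 note: promastigotes grown with compound for 44 hours at 28 °C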
WT yeast gro inh: growth inhibition of WT yeast, mitochondrial fusion screen. mitochondrial fusion phenotypic screen, WT strain. actives 2.1% (n = 190,000). inhibition, % at 10 µM. AID 1362; in the data active = inhibition above about 58%; tested in S. cerevisiae
Diaph inh CS: counter-screen for diaphorase-based assays: diaphorase inhibitors and chemical oxidizers; inhibition, % at 20 µM; diaphorase resazurin-to-resorufin fluorescence, NADH, 16 min; bacterial (C. kluyveri) enzyme, not human; actives 0.69% (n = 190,000);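 active = primary screen inhibition at 20 µM above a set limit, cut at about 50% in these data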;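 note: plate controls were DMSO with full reaction for no effect and wells lacking NADH for full effect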
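Test system: diaphorase enzyme from Clostridium kluyveri; amount: diaphorase at 0.14 U/mL in enzyme working solution; detection: fluorescence of resorufin formed from resazurin, Ex 544/Em 590 nm; times: reaction incubation of 16 min at room temperature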
Lmaj promast 1uM: inhibitors of Leishmania major promastigote growth, repeat at 1 uM | L. major promastigote growth, resazurin fluorescence, 48 h | AID 1258 | inhibition, % at 1 µM | shares compounds with Lmaj promast | actives 13% (n = 1,100);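 active = inhibition above about 50% in both repeat tests, limit read from the data; inconclusive = one repeat under the set limit, the other over it; inactive = both repeats under the set limit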
An asterisk follows results filed as active; ? = inconclusive; / = no result given. A selection: hits, their analogues and other compounds. The true share with any hit is near 11%. Cut-off read from the data, not from the text of the source, unless noted: active = inhibition above about 50%; inactive = the rest.

SMILES | Diaph act CS | G6PDH counter | Lmaj promast | WT yeast gro inh | Diaph inh CS | Lmaj promast 1uM
CCC(C)[C@H](NC(=O)NCc1ccccc1Cl)C(=O)OC (some centres undefined) | 0.9 | -1 | 5 | 3 | 10 | /
Cn1nnc2cc(C(=O)N3CCC(c4ccccc4)C3)ccc21 (centres undefined) | 0.8 | -1 | -4 | -6 | 17 | /
COc1ccc2cc(C(=O)Nc3ccc(Cl)cc3)sc(=O)c2c1OC | 1 | -18 | 33 | 9 | 2 | /
c1cc2c(cc1C1CCCCC1)c1c3n2CCN=C3CCC1 | 1 | -1 | 101* | 93* | 3 | 15
Cc1ccc(S(=O)(=O)Cn2nnnc2CN(Cc2ccco2)CC2CCCO2)cc1 (centres undefined) | 0.8 | -7 | 53* | 4 | 17 | -6
CC(=O)Nc1cccc(-c2csc(NCc3ccccc3)n2)c1 | 0.8 | 6 | 2 | 19 | 18 | /
Nc1ccc(C2=Nc3cccc4cccc(c34)N2)cc1 | 1 | 22 | 23 | -6 | 1 | /
CC(=O)Nc1ccc(S(=O)(=O)c2c(N)n(CCN3CCOCC3)c3nc4ccccc4nc23)cc1 | 1.2 | 8 | -5 | 2 | -18 | /
COc1ccc(NC(=S)N/N=C/c2ccc(F)cc2)cc1OC | 0.9 | -7 | -3 | 8 | 7 | /
CCOC(=O)c1c(NC(=O)CSc2nnc(-c3c[nH]c4ccccc34)n2CCOC)sc2c1CCCC2 | 0.9 | 9 | 72* | 5 | 7 | -11
CCOC(=O)c1ccc(N=c2sc(C(=O)OC)cc(=O)n2Cc2ccco2)cc1 | 0.8 | -18 | 100* | 10 | 22 | 46
O=[N+]([O-])c1ccc2c(c1)c(-c1ccccc1)nc1nncn12 | 0.8 | 4 | 56* | -9 | 22 | -15
CCOC(=O)C1CCCN(Cc2ccccc2C)C1 (centres undefined) | 1 | 4 | -6 | 26 | 0 | /
CNc1ccccc1C(C)(C)c1cc(-c2cccc(Br)c2)no1 | 0.9 | 8 | 99* | 73* | 14 | 88*
COc1ccc(CNc2oc(-c3cccc4ccccc34)nc2C#N)cc1 | 0.9 | 4 | -6 | 12 | 12 | /
S=C1NCN(C2CCCCC2)CN1Cc1ccccc1 | 1 | 0 | -6 | 3 | 4 | /
CCn1nc2cc(C(=O)NCCc3cccs3)ccc2c1OC | 1 | 10 | -5 | -7 | 1 | /
CCN1CC(CN(C)Cc2cn(-c3ccc(C)cc3)nc2-c2cccc(C)c2)CC1=O (centres undefined) | 0.9 | 22 | 8 | 16 | 10 | /
Nc1c(C(=O)NCCN2CCOCC2)c2nc3ccccc3nc2n1CCc1ccccc1F | 0.9 | 8 | 65* | 2 | 14 | -14
CN(c1ccccc1)c1ccc(/C=C(\C#N)c2nnc3n2CCCCC3)cc1[N+](=O)[O-] | 1.1 | -18 | 56* | -10 | -7 | 14
Cc1ccc2nc(C3CCN(CC(=O)N4CCCCCC4)CC3)[nH]c2c1 | 0.8 | -16 | -1 | 18 | 22 | /
CCOC(=O)c1ccc(N2C(=O)c3n[nH]c(-c4ccco4)c3C2c2cccc([N+](=O)[O-])c2)cc1 (centres undefined) | 0.8 | 3 | 96* | 28 | 18 | -5
Cc1cc(C)c(C(=O)CSC2=NC(N)=C(C#N)C3(CCCCC3)C2C(N)=O)cc1C (centres undefined) | 0.9 | 22 | 64* | 3 | 6 | -15
O=c1oc2ccccc2nc1/C=C(O)/C=C\c1ccccc1 | 0.8 | -6 | 99* | 17 | 19 | -4
Cn1nc(C(F)(F)F)c2cc(NC(=O)OCc3ccc(C(C)(C)C)cc3)sc21 | 0.8 | 2 | 97* | 50 | 19 | -14
SMILES | Diaph act CS | G6PDH counter | Lmaj promast | WT yeast gro inh | Diaph inh CS | Lmaj promast 1uM
Cc1cc(C)cc(Nc2ccc(C(=O)O)cc2N)c1 | 0.7 | 3 | -12 | -5 | 25 | /
COc1ccc(CCNC(=O)c2c(C)nc3ccccn23)cc1OC | 0.9 | 12 | 1 | 2 | 11 | /
O=C(Nc1ccc2c(c1)OCO2)C1CCN(C(=O)c2ccc(Cl)cc2)CC1 | 0.9 | 12 | -5 | 1 | 10 | /
CCOc1ccc2ccccc2c1/C=N/NC(=O)CNC(=O)Cc1ccccc1 | 0.9 | 3 | -3 | 16 | 13 | /
CCN=c1scc(-c2ccco2)n1/N=C/c1ccc(O)cc1 | 0.8 | 1 | 13 | 3 | 25 | /
Cc1nnc(SCC(=O)c2cc(C)n(-c3c(C)n(C)n(-c4ccccc4)c3=O)c2C)s1 | 0.8 | -1 | -9 | -12 | 16 | /
CC(C(=O)c1ccc(-c2ccccc2)cc1)[n+]1ccccc1 (centres undefined) | 0.9 | 4 | 34 | 0 | 7 | /
CCc1ccc2[nH]c(=O)c(CN(CCCN3CCOCC3)C(=O)Nc3ccc(Cl)cc3)cc2c1 | 1.1 | 5 | 79* | -3 | -7 | -21
COc1ccc(C)cc1S(=O)(=O)N(CC(N)=O)Cc1ccccc1 | 0.9 | 1 | -4 | -1 | 11 | /
Fc1cccc(Cc2noc(CN3CCOCC3)n2)c1 | 0.9 | 12 | -4 | 4 | 12 | /
O=C(NC(=S)N1CCN(C(c2ccccc2)c2ccccc2)CC1)c1ccc(S(=O)(=O)N2CCOCC2)cc1 | 0.9 | -8 | 99* | 7 | 6 | -3
On1onc2c3cc(-c4ccccc4)nc3ccc21 | 0.8 | 8 | 100* | 81* | 23 | -22
CCOC(=O)c1ccccc1NC(=O)c1ccccc1N(C)S(C)(=O)=O | 0.9 | 13 | 90* | 3 | 12 | -3
O=C(Nc1ccc(Cl)cc1)NC1CCCCC1 | 0.9 | 2 | -5 | 2 | 8 | /
O=C(Nc1cccn(Cc2ccccc2)c1=O)NC1CCCCC1 | 0.9 | 18 | 78* | 3 | 10 | 4
CCCCCCCSc1nsc(N)n1 | 0.8 | 5 | 69* | 66* | 15 | -12
Cc1ccc(C(=O)/C=C/c2ccccc2[N+](=O)[O-])cc1 | 0.8 | 3 | 42 | -11 | 19 | /
COc1ccc(NC(=O)c2ccco2)cc1NC(=O)c1ccco1 | 0.9 | 6 | 5 | 10 | 12 | /
COc1ccc(NC(=O)/C(Cl)=C(/Cl)S(=O)Cc2ccccc2Cl)cn1 (centres undefined) | 0.8 | -4 | 101* | 92 | 16 | 100*
N#Cc1c(NC(=O)C2CC(c3c(F)cccc3Cl)=NO2)sc2c1CCC2 (centres undefined) | 0.8 | -17 | 64* | -11 | 15 | -10
Cc1cccc[n+]1CC(=O)N1c2ccccc2Sc2ccccc21 | 1 | 1 | 11 | 25 | 2 | /
c1ccc2c(c1)OC(CCCN1CCCCC1)c1ccccc1S2 (centres undefined) | 1 | -1 | 100* | 56 | 4 | 95*
O=c1c2ccccc2nc(-c2ccccc2)n1CCN1CCOCC1 | 1 | 2 | -1 | -15 | 5 | /
CCN(CC)S(=O)(=O)c1ccc2oc(SCC3CN=C(c4ccc(OC)cc4)S3)nc2c1 (centres undefined) | 0.8 | 3 | 8 | -1 | 18 | /
CC(C)CN(CC(C)C)S(=O)(=O)N1CCC(C(=O)NCCc2ccc(Cl)cc2)CC1 | 0.9 | 2 | -4 | 18 | 10 | /
